Experimental data pooled from the literature.
Protocols differ between the studies behind these lines.
Target: Casein kinase I isoform gamma-2 (CSNK1G2, Homo sapiens, UniProt P78368)

N#CCCc1ccc2c(c1)-c1[nH]c3ccc([N+](=O)[O-])cc3c1CC(=O)N2 has a remaining signal of 84.8% (cell-free assay; 0.5 µM).
CC1=C(C#N)[C@@H](c2ccc3[nH]nc(C)c3c2)C(C#N)=C(c2ccc(Cl)cc2)N1 has a remaining binding of 100% (cell-free assay; competition with immobilised ligand; 1 µM).
O=C(Nc1cnn(-c2csc(C(=O)NC3COC3)c2)c1)Nc1c(F)cccc1Cl has a remaining activity of 90.2% (enzyme activity; inhibitor; 5 µM).
For COc1cc(/C=C/C(=O)CC(=O)/C=C/c2ccc(O)c(OC)c2)ccc1O, the activity vs control was 77% (enzyme activity; inhibitor; 1 µM).
CCCOc1ccc([C@@H]2[C@@H](C(=O)O)[C@H](c3ccc4c(c3)OCO4)CN2CC(=O)Nc2c(CC)cccc2CC)cc1 gave a remaining binding of 96% (cell-free assay; competition with immobilised ligand; 1 µM).
With COc1cc2ncnc(Nc3ccc(Oc4ccccc4)c(C)c3C)c2cc1OC the inhibition was 1% (enzyme activity; inhibitor; 1 µM).
With Cc1cnc(NC2CCOCC2)nc1-n1cnc(C(=O)NC(CN)c2cc(F)cc(Cl)c2)c1 (stereo not shown) the remaining activity was 53% (enzyme activity; inhibitor; radiometric; 1 µM).
For C[C@@H](c1cccc(C#N)c1)n1cc(Cl)cc(C(N)=O)c1=N, the remaining binding was 100% (cell-free assay; competition with immobilised ligand; 1 µM).
The remaining signal of COc1cc(Nc2c(C#N)cnc3cc(OCCCN4CCN(C)CC4)c(OC)cc23)c(Cl)cc1Cl is reported as 98.3% (cell-free assay; 0.5 µM).
C[C@H](NC(=O)c1cnc2n1[C@](C)(Cc1ccc(C#N)cc1)C(=O)N2c1cc(Cl)c(F)c(Cl)c1)C(=O)NC1(c2ccccn2)CC1 has a remaining binding of 90% (cell-free assay; competition with immobilised ligand; 1 µM).
With CN(CCCC(F)(F)F)c1nccc(-c2cnn3ncccc23)n1 the remaining binding was 100% (binding; 1 µM).
For O=C(Nc1cnn(-c2csc(C(=O)NC3COC3)c2)c1)Nc1ccccc1Cl, the remaining activity was 98.5% (enzyme activity; inhibitor; 5 µM).
Cc1ccc(NC(=O)c2ccc(C)c(C(F)(F)F)c2)cc1C#Cc1nn(C2CCC(O)CC2)c2ncnc(N)c12 (stereo not shown) has a remaining signal of 114% (cell-free assay; 10 µM).
NS(=O)(=O)c1cc(NC(=O)Cc2ccccc2)ccc1Oc1cccc(Cl)c1 has a remaining binding of 100% (cell-free assay; competition with immobilised ligand; 1 µM).
For O=C1Nc2ccc(Cl)cc2C1=Cc1cc(Cl)c(O)c(Cl)c1, the remaining signal was 83.5% (cell-free assay; 0.5 µM).
CNC(=O)c1cc(Oc2ccc(NC(=O)Nc3ccc(Cl)c(C(F)(F)F)c3)cc2)ccn1 gave an inhibition of 5% (enzyme activity; inhibitor; 0.3 µM).
For O=C(CSc1nc2nccnc2c(=O)n1CCc1ccccc1)Nc1nccs1, the inhibition was 14% (enzyme activity; inhibitor; 10 µM).
COc1cc(Cl)c(C(=O)N[C@@H](CN[C@H]2CC[C@@H](N)CC2)Cc2ccc(C#N)cc2)cc1-c1ccc(CN[C@H](C)c2ccc(C)cc2)o1 gave a remaining activity of 112% (enzyme activity; inhibitor; 1 µM).
C[C@@H]1CCN(C(=O)CC#N)C[C@@H]1N(C)c1ncnc2[nH]ccc12 gave a remaining signal of 95.4% (cell-free assay; inhibitor; 0.5 µM).
C[C@@H]1CN(c2cc(-c3n[nH]c4ccc(OC5(C)CC5)cc34)ncn2)C[C@H](C)O1 has a remaining binding of 100% (cell-free assay; competition with immobilised ligand; 0.1 µM).
CC(C)(C)c1nc(-c2cccc(NS(=O)(=O)c3c(F)cccc3F)c2F)c(-c2ccnc(N)n2)s1 gave a remaining activity of 101% (enzyme activity; inhibitor; radiometric; 1 µM).
With Cc1cc(NC(=O)c2cccc3cc(-c4cccc5[nH]nc(N)c45)ccc23)ccc1F the activity vs control was 102% (enzyme activity; inhibitor; 0.1 µM).
